Experimental data from ChEMBL document CHEMBL1806397, “6-Aryl-3-pyrrolidinylpyridines as mGlu5 receptor negative allosteric modulators” (Bioorg Med Chem Lett, 2011).

Assays:
[1] = Drug level in Sprague-Dawley rat cerebrospinal fluid at 10 mg/kg, po after 1 hr; format: ADME, organism-based; parameters: dose 10 mg/kg, route oral; settings: read-out: Drug uptake
[2] = Ratio of drug level in brain to plasma in Sprague-Dawley rat at 10 mg/kg, po after 1 hr; format: ADME, organism-based; parameters: dose 10 mg/kg, route oral; settings: read-out: BPR
Plasma = test: Free drug level in Sprague-Dawley rat plasma at 10 mg/kg, po after 1 hr; format: ADME, organism-based; parameters: dose 10 mg/kg, route oral; settings: in vivo
[3] = Drug level in Sprague-Dawley rat brain at 10 mg/kg, po after 1 hr; format: ADME, organism-based; parameters: dose 10 mg/kg, route oral; settings: read-out: Drug uptake
[4] = Drug level in Sprague-Dawley rat plasma at 10 mg/kg, po after 1 hr; format: ADME, organism-based; parameters: dose 10 mg/kg, route oral
[5] = Distribution coefficient, log D of the compound at pH 7.4; format: physicochemical; settings: octanol/water
[6] = Apparent permeability of the compound at pH 7.4 by PAMPA method; format: ADME
How it was run: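 Passive membrane permeability estimated by PAMPA; apparent permeability (P_APP) reported in cm/s.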

Liver microsomes = test: Intrinsic clearance in human liver microsomes at 1 uM after 0.25 to 60 mins by LC-MS/MS analysis; format: ADME, Microsome
How it was run: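 Compound at 1 µM incubated at 37 °C with pooled human liver microsomes (0.5 mg/mL) in 0.1 M potassium phosphate pH 7.4 with an NADPH-regenerating system. Aliquots taken at 0.25, 5, 15, 30 and 60 min and quenched in acetonitrile. CLint calculated from T1/2, scaled by liver and microsomal protein factors.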

[7] = Dissociation constant, pKa of the compound; format: physicochemical

SMILES | CL (Liver microsomes) | pKa [7] | also measured
Cc1cc(-c2cccc(Cl)c2)ncc1[C@H]1CCCN1C(=O)c1nccs1 | – | – | concentration at 1 h [1]: 3 nM; Kp at 1 h [2]: 0.8; Cp(f) (Plasma): 1 nM; concentration at 1 h [3]: 133 nM; concentration at 1 h [4]: 162 nM; logD [5]: 4.3; Papp [6]: 15 ×10⁻⁶ cm/s
O=C(c1nccs1)N1CCCC1c1ccc(-c2cccc(Cl)c2)nc1 (stereo unspecified) | 3.8 L/min | – | –
Cc1cc(C(=O)N2CCCC2c2ccc(-c3cccc(Cl)c3)nc2)no1 (stereo unspecified) | – | 3.5 | –
O=C(c1cccs1)N1CCCC1c1ccc(-c2cccc(Cl)c2)nc1 (stereo unspecified) | 3 L/min | 3.6 | –
O=C(C1CCC1)N1CCCC1c1cnc(-c2cccc(Cl)c2)cc1O (stereo unspecified) | – | 2.8 | –
O=C(c1cncs1)N1CCCC1c1ccc(-c2cccc(Cl)c2)nc1 (stereo unspecified) | 1.6 L/min | 3.6 | –
COc1cc(-c2cccc(Cl)c2)ncc1C1CCCN1C(=O)c1cncs1 (stereo unspecified) | 1.7 L/min | 5 | –
Cc1cc(-c2cccc(Cl)c2)ncc1C1CCCN1C(=O)C1CCC1 (stereo unspecified) | 5.3 L/min | – | –
Cc1cc(C(=O)N2CCCC2c2cnc(-c3cccc(Cl)c3)cc2C)no1 (stereo unspecified) | 38 L/min | 4.2 | –

Second part, led by results:

CL (Liver microsomes) | pKa [7] | SMILES | also measured
3.3 L/min | 3.4 | O=C(c1cnccn1)N1CCCC1c1ccc(-c2cccc(Cl)c2)nc1 (stereo unspecified) | –
5.3 L/min | – | Cc1cc(-c2cccc(Cl)c2)ncc1C1CCCN1C(=O)c1ccncn1 (stereo unspecified) | –
0.9 L/min | – | Cc1cc(-c2cccc(Cl)c2)ncc1C1CC(O)CN1C(=O)c1nccs1 (stereo unspecified) | –
2.6 L/min | – | Cc1cc(-c2cccc(Cl)c2)ncc1C1CC(F)CN1C(=O)c1cnccn1 (stereo unspecified) | –
7.1 L/min | – | Cc1cc(-c2cccc(Cl)c2)ncc1C1CC(F)CN1C(=O)c1cncs1 (stereo unspecified) | –
35 L/min | 4.2 | Cc1cc(-c2cccc(Cl)c2)ncc1C1CCCN1C(=O)c1cncs1 (stereo unspecified) | –
1.6 L/min | – | Cc1cc(-c2cccc(Cl)c2)ncc1C1CC(O)CN1C(=O)c1cnccn1 (stereo unspecified) | –
3.3 L/min | 4.1 | Cc1cc(-c2cccc(Cl)c2)ncc1C1CCCN1C(=O)c1cnccn1 (stereo unspecified) | –
5.2 L/min | – | Cc1cc(-c2cccc(Cl)c2)ncc1C1CCCN1C(=O)c1nccs1 (racemic) | –
